In brackets after ≈: the same amount, converted by molar mass.
Experiments:
[1] = target: T1, Epidermal growth factor receptor (Homo sapiens, UniProt P00533, L858R); assay: Inhibition of recombinant human GST-tagged EGFR L858R mutant cytoplasmic domain expressed in baculovirus expression system preincubated for 20 mins followed by addition of [33P]-ATP measured after 2 hrs by filter-binding method; conditions: read-out: IC50
[2] = target: T2, Epidermal growth factor receptor (Homo sapiens, UniProt P00533, L858R/T790M); assay: Inhibition of recombinant human GST-tagged EGFR L858R/T790M double mutant cytoplasmic domain expressed in baculovirus expression system preincubated for 20 mins followed by addition of [33P]-ATP measured after 2 hrs by filter-binding method
[3] = target: Epidermal growth factor receptor (Homo sapiens, UniProt P00533, T790M/C797S/L858R); assay: Inhibition of recombinant human N-terminally GST-tagged EGFR L858R/T790M/C797S triple mutant expressed in baculovirus in Sf9 insect cells preincubated for 20 mins followed by addition of [33P]-ATP measured after 2 hrs by filter-binding method
[4] = Solubility of the compound at pH 7.5 by UV-HPLC analysis; format: physicochemical; conditions: buffer, read-out: solubility
How it was run: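 Solubility measured in the kinase assay buffer (pH 7.5); concentration determined by HPLC with UV detection.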

Homo sapiens [5] = organism: Homo sapiens; assay: Selectivity ratio of IC50 for EGFR L858R/T790M double mutant (unknown origin) to IC50 for wild-type EGFR (unknown origin)
[6] = target: T3, Epidermal growth factor receptor (Homo sapiens, UniProt P00533); assay: Binding affinity to wild-type human EGFR (669 to 1011 residues) expressed in bacterial system incubated for 1 hr; format: ADME
How it was run: (§1)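 Competition binding of inhibitor against an immobilized active-site-directed ligand; Kd read out. Compound and kinase combined and equilibrated for 1 h without dilution (study arm C).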

[7] = target: T3, Epidermal growth factor receptor; assay: Binding affinity to wild-type human EGFR (669 to 1011 residues) expressed in bacterial system preincubated for 1 hr followed by 30 fold dilution measured after 5 hrs; format: ADME
How it was run: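 Competition binding against an immobilized active-site-directed ligand; Kd read out. Compound and kinase combined and equilibrated 1 h, then diluted 30-fold in reaction buffer and equilibrated a further 5 h (study arm B).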

[8] = target: T1, Epidermal growth factor receptor; assay: Binding affinity to human EGFR L858R mutant (669 to 1011 residues) expressed in bacterial system preincubated for 1 hr followed by 30 fold dilution measured after 5 hrs
How it was run: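 Competition binding: compound's ability to displace an immobilized, active-site-directed ligand from the kinase, reported as Kd. Compound and kinase were equilibrated 1 h, diluted 30-fold in reaction buffer, then equilibrated a further 5 h before read-out.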

[9] = target: T2, Epidermal growth factor receptor; assay: Binding affinity to human EGFR L858R/T790M double mutant (669 to 1011 residues) expressed in mammalian system incubated for 1 hr; how it was run: as §1
Homo sapiens [10] = organism: Homo sapiens; assay: (§2) Inhibition of recombinant human N-terminally GST-His6 tagged EGFR del 747-752/P753S mutant (H672 to A1210 residues) C-terminal fragment harboring 3C cleavage site expressed in Baculovirus infected Sf9 cells assessed as residual activity at 1 uM in presence of [33-gamma]-ATP after 60 mins by scintillation counting method relative to control
[11] = tested on: Epidermal growth factor receptor (Homo sapiens), P00533 [G719S]; assay: as §2, with “G719S” for “del 747-752/P753S”
[12] = tested on: Epidermal growth factor receptor (Homo sapiens), P00533 [L858R]; assay: as §2, with “L858R” for “del 747-752/P753S”
[13] = tested on: Epidermal growth factor receptor (Homo sapiens), P00533 [T790M]; assay: as §2, with “T790M” for “del 747-752/P753S”
[14] = tested on: Epidermal growth factor receptor (Homo sapiens), P00533 [L858R,T790M]; assay: as §2, with “T790M/L858R double” for “del 747-752/P753S”
EGFR (wild-type) = EGFR (wild-type) (Homo sapiens, UniProt P00533); assay: as §2, with “recombinant wild-type” for “recombinant”, “EGFR” for “EGFR del 747-752/P753S mutant”; conditions: read-out: Activity
[15] = target: Tyrosine-protein kinase BTK (Homo sapiens) (UniProt Q06187); assay: Inhibition of recombinant full-length human N-terminally GST-HIS6 tagged BTK (M1 to S659 residues) harboring 3C-cleavage site expressed in Baculovirus infected Sf9 cells assessed as residual activity at 1 uM in presence of [33-gamma]-ATP after 60 mins by scintillation counting method relative to control
[16] = target: Mitogen-activated protein kinase kinase kinase kinase 4 (Homo sapiens) (UniProt O95819); assay: Inhibition of recombinant human N-terminally GST-His6 tagged MAP4K4 (A7 to W1320 residues) harboring 3C-cleavage site expressed in Baculovirus infected Sf9 cells assessed as residual activity at 1 uM in presence of [33-gamma]-ATP after 60 mins by scintillation counting method relative to control
[17] = target: MAP kinase-activated protein kinase 2 (Homo sapiens) (UniProt P49137); assay: Inhibition of recombinant full-length human MAPKAPK2 (M1 to L370 residues) expressed in Baculovirus infected Sf9 cells assessed as residual activity at 1 uM in presence of [33-gamma]-ATP after 60 mins by scintillation counting method relative to control
[18] = target: Serine/threonine-protein kinase 26 (Homo sapiens) (UniProt Q9P289); assay: Inhibition of recombinant full-length human MST4 (M1 to P416 residues) harboring thrombin cleavage site expressed in Baculovirus infected Sf9 cells assessed as residual activity at 1 uM in presence of [33-gamma]-ATP after 60 mins by scintillation counting method relative to control
[19] = target: Serine/threonine-protein kinase 25 (Homo sapiens) (UniProt O00506); assay: Inhibition of STK25 (unknown origin) assessed as residual activity at 1 uM in presence of [33-gamma]-ATP after 60 mins by scintillation counting method relative to control
[20] = target: Tyrosine-protein kinase TXK (Homo sapiens) (UniProt P42681); assay: Inhibition of TXK (unknown origin) assessed as residual activity at 1 uM in presence of [33-gamma]-ATP after 60 mins by scintillation counting method relative to control
[21] = target: Mitogen-activated protein kinase 14 (Homo sapiens, UniProt Q16539); assay: Inhibition of p38alpha MAPK (unknown origin) assessed as decrease in ATF2 phosphorylation at Thr69/71 at 1 uM after 1 hr by ELISA
Homo sapiens [22] = organism: Homo sapiens; assay: Selectivity ratio of IC50 for p38alpha MAPK (unknown origin) to IC50 for recombinant human GST-tagged EGFR L858R/T790M double mutant cytoplasmic domain expressed in baculovirus expression system
[23] = tested on: Epidermal growth factor receptor (Homo sapiens), P00533 [L858R]; assay: Ratio of Kd for human EGFR L858R mutant (669 to 1011 residues) after 1 hr to Kd for human EGFR L858R mutant (669 to 1011 residues) after 6 hrs
How it was run: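 Kd from competition with an immobilized active-site-directed ligand […]. Ratio compares 1 h compound–kinase equilibration against an arm with 6 h overall equilibration.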

Chain of Serine/threonine-protein kinase 26 (Homo sapiens) (Q9P289 2-416 limits assumed): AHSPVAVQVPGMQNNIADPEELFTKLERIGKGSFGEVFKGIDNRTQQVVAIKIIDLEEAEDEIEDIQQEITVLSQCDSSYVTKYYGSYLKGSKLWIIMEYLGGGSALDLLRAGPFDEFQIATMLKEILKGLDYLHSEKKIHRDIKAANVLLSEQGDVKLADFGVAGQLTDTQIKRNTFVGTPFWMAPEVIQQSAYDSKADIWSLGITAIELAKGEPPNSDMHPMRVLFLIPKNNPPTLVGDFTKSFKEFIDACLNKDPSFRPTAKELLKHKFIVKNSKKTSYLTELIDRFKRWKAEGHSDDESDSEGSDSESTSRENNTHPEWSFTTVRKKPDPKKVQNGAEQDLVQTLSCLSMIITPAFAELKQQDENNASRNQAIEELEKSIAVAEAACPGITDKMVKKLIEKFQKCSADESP
Chain of Tyrosine-protein kinase BTK (Homo sapiens) (Q06187 whole entry, the tested form may be a part): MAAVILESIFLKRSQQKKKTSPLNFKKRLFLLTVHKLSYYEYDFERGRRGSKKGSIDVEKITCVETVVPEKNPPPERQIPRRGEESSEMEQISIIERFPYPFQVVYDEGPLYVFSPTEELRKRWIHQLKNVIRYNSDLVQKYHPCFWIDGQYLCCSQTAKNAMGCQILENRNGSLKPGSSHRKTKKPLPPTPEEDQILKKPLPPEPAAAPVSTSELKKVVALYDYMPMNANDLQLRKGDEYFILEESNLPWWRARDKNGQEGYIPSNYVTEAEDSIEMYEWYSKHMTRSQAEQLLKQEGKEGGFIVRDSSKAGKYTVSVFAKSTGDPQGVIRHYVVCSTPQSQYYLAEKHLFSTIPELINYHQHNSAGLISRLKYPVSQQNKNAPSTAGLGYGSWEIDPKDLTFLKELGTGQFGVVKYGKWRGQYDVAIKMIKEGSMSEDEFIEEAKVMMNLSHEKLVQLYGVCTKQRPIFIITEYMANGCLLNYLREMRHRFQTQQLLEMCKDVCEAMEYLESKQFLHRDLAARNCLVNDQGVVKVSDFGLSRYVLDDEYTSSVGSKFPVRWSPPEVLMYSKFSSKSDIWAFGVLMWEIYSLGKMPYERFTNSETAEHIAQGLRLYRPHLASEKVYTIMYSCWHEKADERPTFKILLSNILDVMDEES
Chain of Serine/threonine-protein kinase 25 (Homo sapiens) (O00506 whole entry, looked up): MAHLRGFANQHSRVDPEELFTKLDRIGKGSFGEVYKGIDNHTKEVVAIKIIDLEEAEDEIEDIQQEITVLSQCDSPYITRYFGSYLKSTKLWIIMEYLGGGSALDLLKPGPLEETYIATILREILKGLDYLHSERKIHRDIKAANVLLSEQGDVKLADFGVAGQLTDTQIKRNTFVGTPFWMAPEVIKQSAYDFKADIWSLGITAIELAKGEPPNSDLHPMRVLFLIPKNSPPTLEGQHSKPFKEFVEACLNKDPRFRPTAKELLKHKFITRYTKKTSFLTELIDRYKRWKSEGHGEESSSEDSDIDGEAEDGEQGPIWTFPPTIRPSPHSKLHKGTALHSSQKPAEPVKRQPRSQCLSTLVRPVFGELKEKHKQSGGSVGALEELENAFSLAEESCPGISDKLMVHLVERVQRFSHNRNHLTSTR
Chain of Tyrosine-protein kinase TXK (Homo sapiens) (P42681 whole entry): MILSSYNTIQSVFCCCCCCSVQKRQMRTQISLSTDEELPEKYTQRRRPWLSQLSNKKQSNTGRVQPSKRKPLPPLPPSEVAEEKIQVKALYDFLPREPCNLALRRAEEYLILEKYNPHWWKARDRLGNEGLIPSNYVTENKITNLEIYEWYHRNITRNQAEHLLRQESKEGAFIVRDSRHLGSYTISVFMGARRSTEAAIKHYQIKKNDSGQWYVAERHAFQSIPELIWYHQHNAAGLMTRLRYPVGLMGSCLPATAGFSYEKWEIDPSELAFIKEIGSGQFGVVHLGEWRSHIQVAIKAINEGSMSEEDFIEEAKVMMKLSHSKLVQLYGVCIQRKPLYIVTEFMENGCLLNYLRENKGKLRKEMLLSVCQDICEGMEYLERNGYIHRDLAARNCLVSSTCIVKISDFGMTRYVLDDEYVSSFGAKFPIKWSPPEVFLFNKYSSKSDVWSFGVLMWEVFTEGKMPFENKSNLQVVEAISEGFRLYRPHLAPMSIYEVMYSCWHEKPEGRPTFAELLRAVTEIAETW
Chain of Mitogen-activated protein kinase kinase kinase kinase 4 (Homo sapiens) (O95819 2-1239 limits assumed): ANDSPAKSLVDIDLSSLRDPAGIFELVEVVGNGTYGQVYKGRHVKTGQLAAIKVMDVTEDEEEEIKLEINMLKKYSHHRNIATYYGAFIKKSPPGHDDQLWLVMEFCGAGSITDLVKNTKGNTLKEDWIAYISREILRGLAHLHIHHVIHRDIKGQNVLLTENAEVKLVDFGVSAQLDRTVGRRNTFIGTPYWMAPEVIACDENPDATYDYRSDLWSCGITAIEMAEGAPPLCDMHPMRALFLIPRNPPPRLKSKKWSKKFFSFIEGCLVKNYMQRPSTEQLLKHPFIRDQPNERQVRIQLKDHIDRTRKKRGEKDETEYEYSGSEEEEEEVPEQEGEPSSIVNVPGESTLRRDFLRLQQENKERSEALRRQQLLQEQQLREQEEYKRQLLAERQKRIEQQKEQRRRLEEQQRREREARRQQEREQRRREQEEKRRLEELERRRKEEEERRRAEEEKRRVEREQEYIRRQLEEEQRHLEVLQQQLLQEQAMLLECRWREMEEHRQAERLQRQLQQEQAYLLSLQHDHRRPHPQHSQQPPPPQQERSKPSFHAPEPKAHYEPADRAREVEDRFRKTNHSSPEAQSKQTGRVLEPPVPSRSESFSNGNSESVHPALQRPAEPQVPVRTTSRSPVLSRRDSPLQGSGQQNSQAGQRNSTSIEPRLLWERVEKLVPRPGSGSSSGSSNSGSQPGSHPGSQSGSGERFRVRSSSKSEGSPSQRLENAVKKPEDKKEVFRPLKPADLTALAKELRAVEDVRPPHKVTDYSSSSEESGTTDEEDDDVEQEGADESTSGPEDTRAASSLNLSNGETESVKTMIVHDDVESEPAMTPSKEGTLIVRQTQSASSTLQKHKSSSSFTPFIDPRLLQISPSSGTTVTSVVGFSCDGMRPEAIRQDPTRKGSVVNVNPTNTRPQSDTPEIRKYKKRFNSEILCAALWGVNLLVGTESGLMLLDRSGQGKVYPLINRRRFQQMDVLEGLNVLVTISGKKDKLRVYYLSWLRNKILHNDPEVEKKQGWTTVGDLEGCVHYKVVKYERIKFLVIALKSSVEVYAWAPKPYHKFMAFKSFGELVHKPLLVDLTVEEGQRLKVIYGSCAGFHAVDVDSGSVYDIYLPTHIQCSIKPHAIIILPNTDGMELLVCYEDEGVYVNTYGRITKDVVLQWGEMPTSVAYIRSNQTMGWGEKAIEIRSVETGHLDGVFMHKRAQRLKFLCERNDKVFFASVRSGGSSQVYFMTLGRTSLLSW
Chain of Mitogen-activated protein kinase 14 (Q16539 whole entry, the tested form may be a part): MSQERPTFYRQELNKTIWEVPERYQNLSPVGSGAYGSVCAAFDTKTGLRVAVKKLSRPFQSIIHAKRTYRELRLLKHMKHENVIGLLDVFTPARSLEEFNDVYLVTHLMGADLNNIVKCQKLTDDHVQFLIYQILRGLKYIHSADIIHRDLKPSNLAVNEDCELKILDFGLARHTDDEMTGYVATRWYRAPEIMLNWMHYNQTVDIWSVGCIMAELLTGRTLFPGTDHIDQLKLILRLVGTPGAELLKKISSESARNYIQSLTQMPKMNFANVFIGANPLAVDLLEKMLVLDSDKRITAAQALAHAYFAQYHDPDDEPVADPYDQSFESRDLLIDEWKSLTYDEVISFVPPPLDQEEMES
Chain of MAP kinase-activated protein kinase 2 (Homo sapiens) (P49137 whole entry, looked up, the tested form may be a part): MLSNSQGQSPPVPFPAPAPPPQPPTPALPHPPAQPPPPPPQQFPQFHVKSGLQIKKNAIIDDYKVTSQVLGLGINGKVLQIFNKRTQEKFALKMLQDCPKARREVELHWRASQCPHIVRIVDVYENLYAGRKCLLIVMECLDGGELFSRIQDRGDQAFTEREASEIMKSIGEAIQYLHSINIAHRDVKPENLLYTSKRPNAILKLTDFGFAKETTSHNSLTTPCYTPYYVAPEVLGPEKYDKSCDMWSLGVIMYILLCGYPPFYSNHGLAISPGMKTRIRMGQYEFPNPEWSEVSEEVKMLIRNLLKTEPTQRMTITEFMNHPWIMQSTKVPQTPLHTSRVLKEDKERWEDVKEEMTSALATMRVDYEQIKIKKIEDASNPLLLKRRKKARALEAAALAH

What does the source list for `C=CC(=O)Nc1cccc(-c2c[nH]c3nccc(-c4[nH]c(CCCO)nc4-c4ccc(F)cc4)c23)c1`?
IC50 [1]: < 0.3 nM; IC50 [2]: 1.52 nM; IC50 [3]: Not Active; solubility [4]: 299 µg/mL (≈ 621 µM); Ratio IC50 (Homo sapiens [5]): > 40; Kd [6]: 2 nM; Kd [7]: 3.4 nM; Kd [8]: 1.8 nM; Kd [9]: 13 nM; Activity (Homo sapiens [10]): 4%; Activity [11]: 22%; Activity [12]: 6%; Activity [13]: 12%; Activity [14]: 21%; activity at 1 h, 1 µM (EGFR (wild-type)): 5%; Activity [15]: 17%; Activity [16]: 1%; Activity [17]: 48%; Activity [18]: 47%; Activity [19]: 49%; Activity [20]: 3%; IC50 [21]: 214 nM; Ratio IC50 (Homo sapiens [22]): 140; Ratio [23]: 3 to 5
